How the values were obtained:
[1] = species: Canis familiaris; assay: Percent reduction in Uncinaria eggs per gram, after oral treatment of 75 mg/dog dose of compound in a single treatment; assay type: functional, Canis lupus familiaris, Egg
[2] = system: Ovis aries; assay: Percent reduction in Trichuris eggs per gram, after treatment with 200 mg/kg dose of compound perorally in sheep; assay type: functional, Egg; details: dose 200 mg/kg; route oral
In short: (§1)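 Naturally parasitized lambs, dosed orally either with a suspension by stomach tube or with finely ground compound in gelatin capsules by balling gun. Activity was scored by the clinical test method, meaning a significant fall in helminth egg counts after treatment.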

[3] = system: Ovis aries; assay: Percent reduction in Trichuris eggs per gram, after treatment with 400 mg/kg dose of compound perorally in sheep; assay type: functional, Egg; details: route oral; in short: as §1
[4] = system: Ovis aries; assay: Percent reduction in Oesophagostomum eggs per gram, after treatment of 200 mg/kg dose of compound perorally in sheep; assay type: functional, Egg; details: route oral
In short: (§2)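 Naturally parasitized lambs were dosed orally at the stated mg/kg. Dosing was either as a suspension of finely ground compound by stomach tube, or as ground compound weighed into gelatin capsules and given by balling gun. Activity was scored by the clinical test method: the decrease in posttreatment helminth eggs per gram.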

[5] = system: Ovis aries; assay: Percent reduction in Strongyloides eggs per gram, after treatment with 400 mg/kg dose of compound perorally in sheep; assay type: functional, Egg; details: route oral; in short: as §1
[6] = species: Mus musculus; assay: Percent clearance of Syphacaia obvelata from mouse after oral treatment of 0.45 mg/mouse/day; assay type: functional
In short: (§3)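 Mice naturally carrying Syphacia obvelata were experimentally infected with Nematospiroides dubius and Hymenolepis nana, then grouped after a 2-week prepatency. Finely ground compound was suspended in aqueous 0.10% carboxymethylcellulose, 0.04% polysorbate 80 and 0.0042% polyparaben, and 0.1 mL was given orally by cannula once daily for 4 days to five mice. Necropsy followed 2 days later, scoring presence or absence of each parasite. Control clearance was subtracted from the treated clearance.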

[7] = system: Ovis aries; assay: Percent reduction in Haemonchus eggs per gram, after treatment with 400 mg/kg dose of compound perorally in sheep; assay type: functional, Egg; details: route oral; in short: as §2
[8] = system: Ovis aries; assay: Percent reduction in Trichostrongylus eggs per gram, after treatment with 400 mg/kg dose of compound perorally in sheep; assay type: functional, Egg; details: route oral; in short: as §1
[9] = species: Canis familiaris; assay: Percent reduction in Toxascaris eggs per gram, after oral treatment of 75 mg/dog dose of compound in a single treatment; assay type: functional, Canis lupus familiaris, Egg
In short: (§4)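 Dogs naturally infected with Toxascaris leonina were experimentally infected with mixed Ancylostoma caninum and Uncinaria stenocephala larvae. Finely ground compound was given orally in gelatin capsules. Three egg count determinations were made before and three after treatment in each experiment.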

[10] = species: Mus musculus; assay: Percent clearance of Nematospiroides dubius from mouse after oral treatment of 0.45 mg/mouse/day; assay type: functional; in short: as §3
[11] = system: Ovis aries; assay: Percent reduction in Ostertagia eggs per gram, after treatment of 200 mg/kg dose of compound perorally in sheep; assay type: functional, Egg; details: route oral; in short: as §2
[12] = system: Ovis aries; assay: Percent reduction in Haemonchus eggs per gram, after treatment of 200 mg/kg dose of compound perorally in sheep; assay type: functional, Egg; details: route oral
In short: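 Naturally parasitized lambs received compound orally, either as the aqueous suspension by stomach tube or as finely ground powder in gelatin capsules by balling gun. Activity was judged by the clinical test method, as a significant decrease in posttreatment helminth egg counts.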

[13] = system: Ovis aries; assay: Percent reduction in Ostertagia eggs per gram, after treatment with 400 mg/kg dose of compound perorally in sheep; assay type: functional, Egg; details: route oral; in short: as §1
[14] = system: Ovis aries; assay: Percent reduction in Strongyloides eggs per gram, after treatment with 200 mg/kg dose of compound perorally in sheep; assay type: functional, Egg; details: route oral; in short: as §1
[15] = system: Ovis aries; assay: Percent reduction in Trichostrongylus eggs per gram, after treatment of 200 mg/kg dose of compound perorally in sheep; assay type: functional, Egg; details: route oral
In short: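 Lambs naturally parasitized with helminths. Finely ground compound was given orally, either as an aqueous suspension by stomach tube or weighed into gelatin capsules given by balling gun. Activity was assessed by the clinical test method: the reduction in helminth egg counts after treatment.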

[16] = species: Canis familiaris; assay: Percent reduction in Uncinaria eggs per gram, after oral treatment of 200 mg/dog dose of compound in a single treatment; assay type: functional, Canis lupus familiaris, Egg; in short: as §4
[17] = species: Mus musculus; assay: Percent clearance of Syphacaia obvelata from mouse after oral treatment of 1.87 mg/mouse/day; assay type: functional; in short: as §3
[18] = species: Mus musculus; assay: Percent clearance of Nematospiroides dubius from mouse after oral treatment of 1.87 mg/mouse/day; assay type: functional; in short: as §3
[19] = species: Canis familiaris; assay: Percent reduction in Toxascaris eggs per gram, after oral treatment of 200 mg/dog dose of compound in a single treatment; assay type: functional, Canis lupus familiaris, Egg; in short: as §4
[20] = species: Canis familiaris; assay: Percent reduction in Toxascaris eggs per gram, after oral treatment of 100 mg/dog dose of compound in a single treatment; assay type: functional, Canis lupus familiaris, Egg; in short: as §4
[21] = species: Canis familiaris; assay: Percent reduction in Uncinaria eggs per gram, after oral treatment of 100 mg/dog dose of compound in a single treatment; assay type: functional, Canis lupus familiaris, Egg; in short: as §4
[22] = species: Mus musculus; assay: Percent clearance of Syphacaia obvelata from mouse after oral treatment of 0.57 mg/mouse/day; assay type: functional; in short: as §3
[23] = species: Mus musculus; assay: Percent clearance of Nematospiroides dubius from mouse after oral treatment of 0.57 mg/mouse/day; assay type: functional; in short: as §3

## Fc1c(F)c(F)c(/C(Cl)=N/Nc2ccccc2)c(F)c1F
[1]
  Reduction: 100%
[2]
  Reduction: 10%
[3]
  Reduction: 88%
[4]
  Reduction: 100%
[5]
  Reduction: 99%
[6]
  Parasite_Clearance: 0%
[7]
  Reduction: 96%
[8]
  Reduction: 96%
[9]
  Reduction: 71.4%
[10]
  Parasite_Clearance: 0%
[11]
  Reduction: 93%
[12]
  Reduction: 85%
[13]
  Reduction: 95%
[14]
  Reduction: 93%
[15]
  Reduction: 0%

## Cl/C(=N\Nc1ccccc1)c1ccc(I)cc1
[16]
  Reduction: 63%
[17]
  Parasite_Clearance: 100%
[18]
  Parasite_Clearance: 80%
[19]
  Reduction: 100%
[20]
  Reduction: 0%
[21]
  Reduction: 41%

## Cl/C(=N\Nc1ccccc1)c1cc(Cl)cc(Cl)c1
[22]
  Parasite_Clearance: 25%
[23]
  Parasite_Clearance: 0%
